This note sets out measurements from ChEMBL document CHEMBL1146365, “Synthesis and biological evaluation of new N-(2-hydroxy-4(or 5)-nitro/aminophenyl)benzamides and phenylacetamides as antimicrobial agents” (2007).

Values after ≈ are worked out from the molar mass of the structure shown.

The subject of assay [1] is Pseudomonas aeruginosa. The assay is described as follows: Antibacterial activity against Pseudomonas aeruginosa ATCC […] assessed after 24 hrs by serial dilution method.
Assay [2] concerns Staphylococcus aureus. The assay is described as follows: Antibacterial activity against Staphylococcus aureus ATCC 25923 assessed after 24 hrs by serial dilution method. Type of assay: functional. In short, it runs like this: (§1)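 Strains were subcultured twice on MHA at 37 °C overnight. Inoculum was diluted from McFarland 0.5 to 10^5 cfu/ml, giving 10^4 cfu/ml in wells. Solvent, medium and organism-only controls were included. Incubated 37 °C, humid chamber, 24 h, in triplicate. MIC = lowest concentration with no macroscopic growth.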

Assay [3] deals with Klebsiella pneumoniae. The assay is described as follows: Antibacterial activity against Klebsiella pneumoniae RSHM 574 assessed after 24 hrs by serial dilution method.
The subject of assay [4] is Klebsiella pneumoniae. Put plainly: Antibacterial activity against Klebsiella pneumoniae isolate assessed after 24 hrs by serial dilution method. Type of assay: functional. In short, it runs like this: as §1
The subject of assay [5] is Bacillus subtilis. Put plainly: Antibacterial activity against Bacillus subtilis ATCC 6633 assessed after 24 hrs by serial dilution method. Type of assay: functional. In a few lines:
as §1

The subject of assay [6] is Pseudomonas aeruginosa. The assay is described as follows: Antibacterial activity against Pseudomonas aeruginosa isolate assessed after 24 hrs by serial dilution method. Type of assay: functional. In a few lines: as §1
Assay [7] concerns Staphylococcus aureus. Put plainly: Antibacterial activity against drug-resistant Staphylococcus aureus assessed after 24 hrs by serial dilution method.
Assay [8] has as its system Bacillus subtilis. The assay is described as follows: Antibacterial activity against drug-resistant Bacillus subtilis assessed after 24 hrs by serial dilution method.
Assay [9] deals with Candida albicans. The assay is described as follows: Antifungal activity against Candida albicans ATCC 10231 assessed after 48 hrs by serial dilution method. In kind it is functional. As to conditions: ATCC 10231, 48 h. In a few lines: (§2)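 Broth microdilution per CLSI M27-A in RPMI-1640 with L-glutamine, MOPS-buffered pH 7, with 2-fold compound dilutions. Yeasts were subcultured twice on SDA at 35 °C for 24–48 h. Inoculum was diluted from McFarland 0.5 to 10^4 cfu/ml, giving 10^3 cfu/ml in wells. Incubated 35 °C, humid chamber, 48 h, in triplicate. MIC = lowest concentration with no macroscopic growth.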

The subject of assay [10] is Escherichia coli. The assay is described as follows: Antibacterial activity against Escherichia coli isolate assessed after 24 hrs by serial dilution method. In kind it is functional. In short, it runs like this: as §1
For assay [11], the system named is Candida albicans. Put plainly: Antifungal activity against Candida albicans isolate assessed after 48 hrs by serial dilution method. Type of assay: functional. In a few lines: as §2
Assay [12] concerns Escherichia coli. Put plainly: Antibacterial activity against Escherichia coli ATCC assessed after 24 hrs by serial dilution method.
Assay [13] has as its system Escherichia coli. Put plainly: Antibacterial activity against Escherichia coli ATCC 25922 assessed after 24 hrs by serial dilution method.

For `Nc1ccc(NC(=O)Cc2ccc(Cl)cc2)c(O)c1`, the MIC was 125 µg/mL (≈ 452 µM) against Pseudomonas aeruginosa [1]; 62.5 µg/mL (≈ 226 µM) against Staphylococcus aureus [2] (ATCC 25923, 24 h); 125 µg/mL (≈ 452 µM) against Klebsiella pneumoniae [3]; 250 µg/mL (≈ 903 µM) against Klebsiella pneumoniae [4]; 250 µg/mL (≈ 903 µM) against Bacillus subtilis [5] (ATCC 6633, 24 h); 125 µg/mL (≈ 452 µM) in the assay with Pseudomonas aeruginosa [6]. The MIC against Staphylococcus aureus [7] stood at 31.2 µg/mL (≈ 113 µM); in the assay on Bacillus subtilis [8] it was 62.5 µg/mL (≈ 226 µM); against Candida albicans [9] it was 125 µg/mL (≈ 452 µM); in the assay on Escherichia coli [10], 125 µg/mL (≈ 452 µM); against Candida albicans [11], 125 µg/mL (≈ 452 µM); against Escherichia coli [12] it was 125 µg/mL (≈ 452 µM).

As to `CCc1ccc(C(=O)Nc2cc([N+](=O)[O-])ccc2O)cc1`, the MIC came to 62.5 µg/mL (≈ 218 µM) in the assay with Pseudomonas aeruginosa [1]; 7.8 µg/mL (≈ 27.2 µM) against Staphylococcus aureus [2] (ATCC 25923, 24 h); 250 µg/mL (≈ 873 µM) in the assay on Klebsiella pneumoniae [3]; 125 µg/mL (≈ 437 µM) in the assay on Klebsiella pneumoniae [4]; 3.9 µg/mL (≈ 13.6 µM) in the assay with Bacillus subtilis [5] (ATCC 6633, 24 h); 250 µg/mL (≈ 873 µM) with Pseudomonas aeruginosa [6]. Further, the minimum inhibitory concentration (MIC) is 7.8 µg/mL (≈ 27.2 µM) against Staphylococcus aureus [7]; 31.2 µg/mL (≈ 109 µM) with Bacillus subtilis [8]; 125 µg/mL (≈ 437 µM) in the assay on Candida albicans [9]; 250 µg/mL (≈ 873 µM) against Escherichia coli [10]; 62.5 µg/mL (≈ 218 µM) in the assay with Candida albicans [11]; 125 µg/mL (≈ 437 µM) with Escherichia coli [12].

For `Nc1ccc(NC(=O)c2ccccc2)c(O)c1`, the MIC in the assay with Pseudomonas aeruginosa [1] amounted to 125 µg/mL (≈ 548 µM); with Staphylococcus aureus [2] (ATCC 25923, 24 h) it was 125 µg/mL (≈ 548 µM); in the assay on Klebsiella pneumoniae [3], 125 µg/mL (≈ 548 µM); in the assay on Klebsiella pneumoniae [4], 250 µg/mL (≈ 1100 µM); with Bacillus subtilis [5] (ATCC 6633, 24 h) it was 62.5 µg/mL (≈ 274 µM); in the assay on Pseudomonas aeruginosa [6], 250 µg/mL (≈ 1100 µM). The minimal inhibitory concentration (MIC) in the assay on Staphylococcus aureus [7] stood at 15.6 µg/mL (≈ 68.3 µM); in the assay with Bacillus subtilis [8], 62.5 µg/mL (≈ 274 µM); in the assay on Candida albicans [9] it was 62.5 µg/mL (≈ 274 µM); against Escherichia coli [10], 125 µg/mL (≈ 548 µM); against Candida albicans [11] it was 62.5 µg/mL (≈ 274 µM); against Escherichia coli [12] it was 125 µg/mL (≈ 548 µM).

In the case of `O=C(Nc1ccc([N+](=O)[O-])cc1O)c1ccc(Br)cc1`, the minimum inhibitory concentration (MIC) against Pseudomonas aeruginosa [1] was 250 µg/mL (≈ 742 µM); against Staphylococcus aureus [2] (ATCC 25923, 24 h) it was 7.8 µg/mL (≈ 23.1 µM); against Klebsiella pneumoniae [3], 125 µg/mL (≈ 371 µM); against Klebsiella pneumoniae [4], 125 µg/mL (≈ 371 µM); against Bacillus subtilis [5] (ATCC 6633, 24 h), 3.9 µg/mL (≈ 11.6 µM); with Pseudomonas aeruginosa [6], 250 µg/mL (≈ 742 µM). Also, the MIC against Staphylococcus aureus [7] was found to be 500 µg/mL (≈ 1480 µM); in the assay with Bacillus subtilis [8] it was 1.95 µg/mL (≈ 5.78 µM); with Candida albicans [9], 250 µg/mL (≈ 742 µM); against Escherichia coli [10] it was 250 µg/mL (≈ 742 µM); with Candida albicans [11], 125 µg/mL (≈ 371 µM); in the assay on Escherichia coli [12] it was 62.5 µg/mL (≈ 185 µM).

As to `Cc1ccc(CC(=O)Nc2ccc(N)cc2O)cc1`, the MIC came to 125 µg/mL (≈ 488 µM) against Pseudomonas aeruginosa [1]; 250 µg/mL (≈ 975 µM) in the assay on Staphylococcus aureus [2] (ATCC 25923, 24 h); 125 µg/mL (≈ 488 µM) in the assay on Klebsiella pneumoniae [3]; 250 µg/mL (≈ 975 µM) with Klebsiella pneumoniae [4]; 62.5 µg/mL (≈ 244 µM) with Bacillus subtilis [5] (ATCC 6633, 24 h); 250 µg/mL (≈ 975 µM) in the assay with Pseudomonas aeruginosa [6]. The minimal inhibitory concentration (MIC) against Staphylococcus aureus [7] was 62.5 µg/mL (≈ 244 µM); with Bacillus subtilis [8], 62.5 µg/mL (≈ 244 µM); in the assay on Candida albicans [9] it was 125 µg/mL (≈ 488 µM); in the assay with Escherichia coli [10], 250 µg/mL (≈ 975 µM); in the assay on Candida albicans [11], 250 µg/mL (≈ 975 µM); against Escherichia coli [12] it was 125 µg/mL (≈ 488 µM).

As for GENTAMICIN SULFATE, the MIC is 1020 µg/mL in the assay on Escherichia coli [13]; above 4100 µg/mL against Staphylococcus aureus [2]; above 4100 µg/mL in the assay with Klebsiella pneumoniae [3]; 1020 µg/mL in the assay with Klebsiella pneumoniae [4]; 512 µg/mL against Bacillus subtilis [5]; 1020 µg/mL against Pseudomonas aeruginosa [6]. Moreover, the MIC against Staphylococcus aureus [7] came to 1020 µg/mL; in the assay on Bacillus subtilis [8], 2050 µg/mL; with Escherichia coli [10] it was 0.97 µg/mL.

`Nc1ccc(O)c(NC(=O)c2ccccc2)c1`: the MIC in the assay with Pseudomonas aeruginosa [1] worked out at 125 µg/mL (≈ 548 µM); in the assay with Staphylococcus aureus [2] (ATCC 25923, 24 h), 31.2 µg/mL (≈ 137 µM); in the assay with Klebsiella pneumoniae [3], 125 µg/mL (≈ 548 µM); against Klebsiella pneumoniae [4], 250 µg/mL (≈ 1100 µM); in the assay with Bacillus subtilis [5] (ATCC 6633, 24 h) it was 15.6 µg/mL (≈ 68.3 µM); in the assay with Pseudomonas aeruginosa [6] it was 250 µg/mL (≈ 1100 µM). For the same molecule, the minimum inhibitory concentration (MIC) with Staphylococcus aureus [7] came to 31.2 µg/mL (≈ 137 µM); against Bacillus subtilis [8], 62.5 µg/mL (≈ 274 µM); in the assay with Candida albicans [9], 125 µg/mL (≈ 548 µM); in the assay with Escherichia coli [10], 250 µg/mL (≈ 1100 µM); in the assay with Candida albicans [11], 125 µg/mL (≈ 548 µM); with Escherichia coli [12], 125 µg/mL (≈ 548 µM).

In the case of `Cc1ccc(CC(=O)Nc2ccc([N+](=O)[O-])cc2O)cc1`, the MIC in the assay on Pseudomonas aeruginosa [1] was 250 µg/mL (≈ 873 µM); in the assay with Staphylococcus aureus [2] (ATCC 25923, 24 h), 250 µg/mL (≈ 873 µM); against Klebsiella pneumoniae [3], 125 µg/mL (≈ 437 µM); with Klebsiella pneumoniae [4], 250 µg/mL (≈ 873 µM); in the assay on Bacillus subtilis [5] (ATCC 6633, 24 h), 125 µg/mL (≈ 437 µM); against Pseudomonas aeruginosa [6], 250 µg/mL (≈ 873 µM). In addition, the MIC in the assay with Staphylococcus aureus [7] was determined as 500 µg/mL (≈ 1750 µM); in the assay on Bacillus subtilis [8] it was 250 µg/mL (≈ 873 µM); with Candida albicans [9], 62.5 µg/mL (≈ 218 µM); in the assay with Escherichia coli [10], 250 µg/mL (≈ 873 µM); against Candida albicans [11], 250 µg/mL (≈ 873 µM); with Escherichia coli [12] it was 125 µg/mL (≈ 437 µM).

By MIC is commonly meant the lowest concentration found to suppress growth. A low value points to greater potency.
